Screens (PubChem BioAssay)
An excerpt weighted towards active compounds, which were near 1.6% of everything screened.
HDAC3 inhib – HDAC3 deacetylase inhibitors, primary screen, biochemical, fluorescence, cell-free homogeneous; recombinant HDAC3, fluorogenic peptide/trypsin coupled; inhibition, % at 8.3 µM; 0.15% of 320,000 active; AID 2718, 2010; in the data active means inhibition above about 26%, passing the limit was not always enough; inconclusive means no clear call, values can overlap the other calls
Arr AP2 block – inhibitors of beta-arrestin/AP2 binding, primary screen, biochemical, GPCR trafficking, flow cytometry | beta-arrestin 1 C-terminal peptide binding to AP2 beta2-adaptin appendage (human) | AID 504490, 2011 | 0.31% of 340,000 active | FITC-arrestin peptide / GST-AP2 beads; AP2 beta2 appendage carries R879A mutation | inhibition, % at 10 µM;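 active means inhibition above a set limit, near 3 SD of compounds lacking own fluorescence, cut at about 54% in these data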
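System: GST-tagged AP2 beta2-adaptin appendage (R879A) on 4 µm glutathione beads / Reagent: FITC-arrestin peptide, 50 nM / Detection: HyperCyt-sampled flow cytometry, FL1 channel, ex 488/em 535 nm / Timing: 12 min plus 1 h, RT / Buffer or medium: PBS plus Tween 20 (0.05%) and BSA (0.1%)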
Pemphigus Ab inh – inhibitors of pemphigus antibody binding to DSG3, primary screen, biochemical, bead-based, flow cytometry, scFv-GFP; Desmoglein-3 (Homo sapiens), P32926; DSG3-coupled beads, scFv-anti-DSG3-GFP binding; active compounds read low; binding (percent of control), % at 10 µM; 0.48% of 310,000 active;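 active means binding more than 3 SD below its plate's average and above zero; inconclusive means below that plate limit but binding exactly zero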;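 further: hits lower antibody fragment binding to DSG3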
Target sequence (P32926 whole entry, looked up, the tested form may be a part): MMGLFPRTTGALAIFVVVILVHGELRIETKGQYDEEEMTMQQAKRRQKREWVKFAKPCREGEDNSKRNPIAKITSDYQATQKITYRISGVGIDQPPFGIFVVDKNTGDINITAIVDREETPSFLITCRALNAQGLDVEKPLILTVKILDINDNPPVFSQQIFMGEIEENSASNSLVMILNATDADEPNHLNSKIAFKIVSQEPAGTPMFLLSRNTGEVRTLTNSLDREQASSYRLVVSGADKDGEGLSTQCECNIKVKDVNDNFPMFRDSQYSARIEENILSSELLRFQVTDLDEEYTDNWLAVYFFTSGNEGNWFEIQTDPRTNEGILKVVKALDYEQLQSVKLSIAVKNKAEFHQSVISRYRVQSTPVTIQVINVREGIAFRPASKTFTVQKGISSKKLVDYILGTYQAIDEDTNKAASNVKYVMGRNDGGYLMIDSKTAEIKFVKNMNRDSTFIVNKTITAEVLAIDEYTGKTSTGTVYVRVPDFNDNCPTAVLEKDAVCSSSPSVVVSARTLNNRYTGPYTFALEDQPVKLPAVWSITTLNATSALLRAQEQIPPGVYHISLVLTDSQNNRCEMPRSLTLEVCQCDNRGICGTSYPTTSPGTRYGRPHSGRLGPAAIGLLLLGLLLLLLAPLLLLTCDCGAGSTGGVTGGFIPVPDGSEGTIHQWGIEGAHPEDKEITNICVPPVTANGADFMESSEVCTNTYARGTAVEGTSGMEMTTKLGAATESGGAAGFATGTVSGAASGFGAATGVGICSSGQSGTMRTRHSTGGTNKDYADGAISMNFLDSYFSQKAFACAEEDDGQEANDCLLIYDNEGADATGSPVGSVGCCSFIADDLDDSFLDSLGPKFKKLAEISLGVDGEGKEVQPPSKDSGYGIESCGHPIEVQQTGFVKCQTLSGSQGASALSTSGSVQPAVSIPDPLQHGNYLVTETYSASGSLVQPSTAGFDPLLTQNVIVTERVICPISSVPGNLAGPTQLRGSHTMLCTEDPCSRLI
GASC-1 inh – inhibitors of GASC-1 histone demethylase, primary screen, biochemical, fluorescence, DELFIA europium | GST-JMJD2C(1-420) H3K9me3 demethylation | Lysine-specific demethylase 4C (Homo sapiens), Q9H3R0 | inhibition, % at 2.35 µM | 0.069% of 330,000 active;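 active means more than half of a compound's replicate wells show inhibition beyond 50%, single wells judged on their own value; inconclusive means some, but no more than half, of replicates pass 50% inhibition; inactive means no replicate passes 50% inhibition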;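 further: signal counts dimethyl H3K9 product captured on neutravidin plate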
T cell modulator – modulators of CD8 T cell-vesicle binding, primary screen, mouse 2C CD8+ T cells, flow cytometry; 2C CD8+ T cell-vesicle binding; active compounds read low; response (vesicle binding), % at 7 µM; 0.068% of 330,000 active; AID 2052, 2009;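 active means response, share of CD8 T cells binding vesicles, and their 90th percentile fluorescence all below set limits, cut at about 80% in these data, passing the limit was not always enough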;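 further: values below 100% mean blocked vesicle binding to the CD8+ T cells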
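System: murine 2C transgenic CD8+ T lymphocytes; also added: QL9-loaded Drosophila micro-vesicles; times: binding 1.5 h at 37 °C; measured by: flow cytometry, PE anti-B7-1 (FL2) versus Alexa647 anti-CD8 (FL8), PFA-fixed; control set: Peptide-free naked vesicles (low) and QL9 vesicles with 0.7% DMSO vehicle (high)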
LANA-H2B inh – blockers of LANA interaction with H2A/H2B – biochemical, FP readout, HTS, primary screen. cell-free LANA-H2A/H2B peptide, fluorescence polarization. inhibition, % (test concentration not listed). Protein LANA1 (Human herpesvirus 8 type P (isolate GK18)), Q9QR71. 0.6% of 320,000 active. AID 2629, 2010; in the data active means inhibition mostly above about 10%, no sharp cut-off; inactive means mostly below about 6.7%
Numbers stand for hits.

How did CC(C)(C)NC(=O)C1(N2C(=O)c3ccccc3C2=O)CCCC1 do in these assays?
Arr AP2 block: inactive; Pemphigus Ab inh: inactive

Results for CC(NC(=O)CCC(=O)NC(C)c1ccccc1)c1ccccc1 (stereo not drawn) ?
HDAC3 inhib: inactive; Arr AP2 block: inactive; Pemphigus Ab inh: inactive; GASC-1 inh: inactive; T cell modulator: inactive; LANA-H2B inh: inactive

What do the screens show for `Cn1c(=O)[nH]c(=O)c2c1nc(N1CCNCC1)n2Cc1ccccc1`?
HDAC3 inhib: inactive; Arr AP2 block: inactive; Pemphigus Ab inh: inactive; GASC-1 inh: inactive; T cell modulator: inactive; LANA-H2B inh: inactive

What do the screens show for `Cc1cc(Br)ccc1NC(=O)CN(C)C(=O)CN1C(=O)NC(C)(C2CC2)C1=O` (stereo not drawn)?
HDAC3 inhib: inactive; Arr AP2 block: inactive; Pemphigus Ab inh: inactive; GASC-1 inh: inactive; T cell modulator: inactive; LANA-H2B inh: inactive

How did COc1ccccc1CNS(=O)(=O)c1cccs1 do in these assays?
HDAC3 inhib: inactive; Arr AP2 block: inactive; Pemphigus Ab inh: inactive; GASC-1 inh: inactive; T cell modulator: inactive; LANA-H2B inh: inactive

How did Cc1ccc(C(=O)Nc2ccc3cn[nH]c3c2)cc1S(=O)(=O)N1CCOCC1 do in these assays?
HDAC3 inhib: inactive; Arr AP2 block: inactive; Pemphigus Ab inh: inactive; GASC-1 inh: inactive; T cell modulator: inactive; LANA-H2B inh: inactive

What do the screens show for `C/C=C/c1ccc(OCCCCN2CC(C)CC(C)C2)c(OC)c1` (stereo not drawn)?
HDAC3 inhib: inactive; Arr AP2 block: inactive; Pemphigus Ab inh: inactive; GASC-1 inh: inactive; T cell modulator: inactive; LANA-H2B inh: 195

What do the screens show for `O=C(C[C@H]1C/C=C\CC[C@H](Cc2ccc(F)cc2)C(=O)O[C@H](c2ccccc2)CNC1=O)N[C@H](CO)Cc1ccccc1`?
HDAC3 inhib: inactive; Arr AP2 block: inactive; Pemphigus Ab inh: inactive; GASC-1 inh: inactive; T cell modulator: inactive; LANA-H2B inh: active

Results for Cc1ccc2cc(C#N)c(NCCNC(=O)C3CCC3)nc2c1C ?
HDAC3 inhib: inactive; Arr AP2 block: inactive; Pemphigus Ab inh: inactive; GASC-1 inh: inactive; T cell modulator: inactive; LANA-H2B inh: 53

How did COc1ccccc1CNC(=O)COC(=O)/C=C/c1ccc2ccccc2n1 do in these assays?
HDAC3 inhib: inactive; Arr AP2 block: inactive; Pemphigus Ab inh: inactive; GASC-1 inh: inactive; T cell modulator: inactive; LANA-H2B inh: 17

What do the screens show for `O=[N+]([O-])c1ccc(Cl)c(/C=N/NC(=S)Nc2ccccc2)c1`?
HDAC3 inhib: inactive; Arr AP2 block: inactive; Pemphigus Ab inh: 83.6; GASC-1 inh: inactive; T cell modulator: inactive; LANA-H2B inh: inactive

How did O=C(CN1CCN(Cc2ccccc2)CC1)N/N=C\C=C/c1ccco1 do in these assays?
HDAC3 inhib: inactive; Arr AP2 block: inactive; Pemphigus Ab inh: inactive; GASC-1 inh: inactive; T cell modulator: inactive; LANA-H2B inh: 12.2

Results for O=C(OCCOCCN=C1NS(=O)(=O)c2ccccc21)c1ccc(F)cc1 ?
HDAC3 inhib: inactive; Arr AP2 block: inactive; Pemphigus Ab inh: 48.2; GASC-1 inh: inactive; T cell modulator: inactive; LANA-H2B inh: inactive

Results for CCN1C(=O)/C(=C2\SC(N3CCOCC3)=NC2=O)c2ccccc21 ?
Arr AP2 block: inactive; Pemphigus Ab inh: inactive; GASC-1 inh: inactive

Results for CCC(C)(C)NC(=O)C(c1ccncc1)N(Cc1cccs1)C(=O)Cn1nnc2ccccc21 (stereo not drawn) ?
HDAC3 inhib: inactive; Arr AP2 block: inactive; Pemphigus Ab inh: inactive; GASC-1 inh: inactive; T cell modulator: inactive; LANA-H2B inh: inactive

What do the screens show for `COc1ccc(C(=O)CCS(=O)(=O)c2ccc(C)cc2)cc1OC`?
HDAC3 inhib: inactive; Arr AP2 block: inactive; Pemphigus Ab inh: inactive; GASC-1 inh: inactive; T cell modulator: inactive; LANA-H2B inh: inactive

How did O=C1c2c(O)cccc2Cc2cccc(O)c21 do in these assays?
HDAC3 inhib: inactive; Arr AP2 block: inactive; Pemphigus Ab inh: 63.8; T cell modulator: inactive; LANA-H2B inh: inactive

What do the screens show for `O=C(O)c1cccc(-n2cccc2/C=C/[N+](=O)[O-])c1`?
HDAC3 inhib: inactive; Arr AP2 block: inactive; Pemphigus Ab inh: 24; GASC-1 inh: inactive; T cell modulator: inactive; LANA-H2B inh: inactive

Results for CCN(CC)CCn1c(NS(=O)(=O)c2ccc(C)cc2)nc2ccccc21 ?
HDAC3 inhib: inactive; Arr AP2 block: inactive; Pemphigus Ab inh: inactive; GASC-1 inh: inactive; T cell modulator: inactive; LANA-H2B inh: inactive

What do the screens show for `Cc1c(C(=O)N(CC(C)C)c2c(N)n(Cc3ccccc3)c(=O)[nH]c2=O)sc2nc3n(c(=O)c12)CCC3`?
HDAC3 inhib: inactive; Arr AP2 block: inactive; Pemphigus Ab inh: inactive; GASC-1 inh: inactive; T cell modulator: inactive; LANA-H2B inh: inactive

Results for COc1ccc(CNC(=O)Cn2nc(C)c3c(C)n(-c4ccc(C)cc4)nc3c2=O)cc1OC ?
HDAC3 inhib: inactive; Arr AP2 block: inactive; Pemphigus Ab inh: inactive; GASC-1 inh: inactive; T cell modulator: inactive; LANA-H2B inh: inactive

How did C[C@@H](NC(=O)c1nc[nH]c1C(=O)N[C@@H](CCCCNC(=O)OC(C)(C)C)C(=O)OC(C)(C)C)c1ccccc1 do in these assays?
HDAC3 inhib: 34.1; Arr AP2 block: inactive; Pemphigus Ab inh: inactive; GASC-1 inh: inactive; T cell modulator: inactive; LANA-H2B inh: inactive

What do the screens show for `CN1OC[C@@H]2CN(C(=O)C(C)(C)C)[C@H](c3cccc(-c4ccccc4)c3)C[C@@H]21`?
Arr AP2 block: inactive; Pemphigus Ab inh: inactive

How did O=C(COC(=O)c1nc(Cl)ccc1Cl)c1ccccc1Cl do in these assays?
HDAC3 inhib: inactive; Arr AP2 block: inactive; Pemphigus Ab inh: inactive; GASC-1 inh: inactive; T cell modulator: inactive; LANA-H2B inh: inactive

How did O=C(CSc1nnnn1-c1cccc2ccccc12)Nc1ccc(N2CCOCC2)c(Cl)c1 do in these assays?
HDAC3 inhib: inactive; Arr AP2 block: inactive; Pemphigus Ab inh: inactive; GASC-1 inh: inactive; T cell modulator: inactive; LANA-H2B inh: 15

What do the screens show for `COc1ccc(Nc2nc(C)cc(C)c2C#N)cc1OC`?
HDAC3 inhib: inactive; Arr AP2 block: inactive; Pemphigus Ab inh: 12; GASC-1 inh: inactive; T cell modulator: inactive; LANA-H2B inh: inactive

How did O=C(COC(=O)CSc1ccc(F)cc1)NNC(=O)c1ccc([N+](=O)[O-])cc1 do in these assays?
HDAC3 inhib: inactive; Arr AP2 block: inactive; Pemphigus Ab inh: inactive; GASC-1 inh: inactive; T cell modulator: inactive; LANA-H2B inh: inactive

What do the screens show for `COc1cc(CNCCc2ccccc2)ccc1OCC(N)=O`?
HDAC3 inhib: inactive; Arr AP2 block: inactive; Pemphigus Ab inh: inactive; GASC-1 inh: inactive; T cell modulator: inactive; LANA-H2B inh: 19.6
